Measurements published in ChEMBL document CHEMBL4834426, “Antimalarial Benzimidazole Derivatives Incorporating Phenolic Mannich Base Side Chains Inhibit Microtubule and Hemozoin Formation: Structure-Activity Relationship and In Vivo Oral Efficacy Studies” (J Med Chem, 2021).
pIC50: −log10 of the molar value.

Tests used:
[1] = system: Plasmodium falciparum; assay: Antimalarial activity against asexual blood stage drug-sensitive Plasmodium falciparum NF54 infected in erythrocytes assessed as reduction in parasitemia incubated up to 72 hrs by [3H]hypoxanthine incorporation assay; assay type: functional, organism-based
How it was run: (§1)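 [³H]-Hypoxanthine incorporation assay (modified) on asexual blood-stage P. falciparum in vitro. IC₅₀ values are means of ≥2 independent experiments.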

[2] = Resistance index, ratio of IC50 for antimalarial activity against asexual blood stage multi drug-resistant Plasmodium falciparum K1 to IC50 for antimalarial activity against asexual blood stage drug-sensitive Plasmodium falciparum NF54; assay type: functional
How it was run: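 Resistance index is IC₅₀(K1)/IC₅₀(NF54). Both IC₅₀s came from the [³H]-hypoxanthine incorporation assay, as means of ≥2 independent experiments.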

[3] = system: Plasmodium falciparum; assay: Antiplasmodial activity against […] Plasmodium falciparum NF54 early gametocytes transfected with GFP-Luc […] at 1 uM incubated for 48 hrs by microscopy based luciferase reporter gene assay relative to control; assay type: functional
How it was run: (§2)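 NF54-Pfs16-GFP-Luc gametocytes, assays set up day 5 (early, stage II/III) or day 10 (late, stage IV/V). Culture at 2−3% gametocytemia, 1.5% hematocrit, 48 h drug exposure at 37 °C under 90% N₂/5% O₂/5% CO₂. Lysates mixed with luciferin; bioluminescence read with 10 s integration. Dual-point: one biological repeat in technical triplicate. Methylene blue (5 μM) reference.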

[4] = system: CHO; assay: Cytotoxicity against CHO cells assessed as inhibition of cell viability by MTT assay; assay type: cell-based; details: Cricetulus griseus
[5] = system: Plasmodium falciparum; assay: Antimalarial activity against asexual blood stage multi drug-resistant Plasmodium falciparum K1 infected in erythrocytes assessed as reduction in parasitemia incubated up to 72 hrs by [3H]hypoxanthine incorporation assay; assay type: functional, organism-based; how it was run: as §1
[6] = system: Plasmodium falciparum; assay: Antiplasmodial activity against […] Plasmodium falciparum NF54 late gametocytes transfected with GFP-Luc […] at 5 uM incubated for 48 hrs by microscopy based luciferase reporter gene assay relative to control; assay type: functional; how it was run: as §2
[7] = system: Plasmodium falciparum; assay: Antiplasmodial activity against […] Plasmodium falciparum NF54 early gametocytes transfected with GFP-Luc […] at 5 uM incubated for 48 hrs by microscopy based luciferase reporter gene assay relative to control; assay type: functional; how it was run: as §2
[8] = Selectivity index, ratio of IC50 for Cytotoxicity against CHO cells assessed as inhibition of cell viability by MTT assay to IC50 for antimalarial activity against asexual blood stage Plasmodium falciparum NF54 assessed as reduction in parasitemia incubated up to 72 hrs by [3H]hypoxanthine incorporation assay; assay type: toxicity, cell-based; details: hamster, read-out: Selectivity Index
How it was run: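 Selectivity index is IC₅₀(CHO)/IC₅₀(NF54). […] IC₅₀ came from nonlinear dose-response fitting. Parasite IC₅₀ came from the [³H]-hypoxanthine assay.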

[9] = system: Plasmodium falciparum; assay: Antiplasmodial activity against […] Plasmodium falciparum NF54 late gametocytes transfected with GFP-Luc […] at 1 uM incubated for 48 hrs by microscopy based luciferase reporter gene assay relative to control; assay type: functional; how it was run: as §2

Compound	pIC50 [1]	Ratio IC50 [2]	inhibition at 1 µM [3]	pIC50 [4]	pIC50 [5]	inhibition at 5 µM [6]	inhibition at 5 µM [7]	selectivity ratio at 72 h [8]	inhibition at 1 µM [9]
CCN(CC)Cc1ccc(C)c(Nc2nc3ccccc3n2Cc2ccc(C#N)cc2)c1O	6.06	0.95	19%	< 4.30	6.08	22%	96%	> 57	0%
CCN(CC)Cc1ccc(C)c(Nc2nc3ccccc3n2Cc2ccc(C(F)(F)F)cc2)c1O	5.54	0.33	18%	4.47	6.03	43%	90%	11.8	29%
CCN(CC)Cc1ccc(Nc2nc3ccccc3n2Cc2ccc(C#N)cc2)cc1O	6.43	2.05	38%	4.41	6.12	21%	44%	106	–
CCN(CC)Cc1ccc(Nc2nc3ccccc3[nH]2)cc1O	5.73	> 5.32	–	< 4.30	< 5.00	–	–	> 26	–
CCN(CC)Cc1ccc(Nc2nc3ccccc3n2Cc2ccc(C(F)(F)F)cc2)cc1O	6.33	1.85	36%	4.38	6.06	24%	41%	88.3	2%
CCN(CC)Cc1cc(Nc2nc3ccccc3n2Cc2ccc(C(F)(F)F)cc2)ccc1O	6.41	4.33	34%	4.76	5.77	45%	48%	44.9	31%
CCN(CC)Cc1cccc(Nc2nc3ccccc3n2Cc2ccc(C#N)cc2)c1O	6.00	0.66	47%	< 4.30	6.18	43%	69%	> 50	–
CCN(CC)Cc1cc(Nc2nc3ccccc3n2Cc2ccc(C#N)cc2)ccc1O	6.33	4.19	20%	< 4.30	5.71	35%	23%	> 106	–
Cc1cc(CNC(C)(C)C)c(O)c(Nc2nc3cc(F)c(F)cc3[nH]2)c1	6.59	3.19	0%	4.78	6.08	0%	31%	64	0%
CCN(CC)Cc1cc(C)cc(Nc2nc3ccccc3[nH]2)c1O	6.64	1.83	1%	< 4.30	6.38	37%	44%	> 217	–
CC(C)(C)NCc1cc(C(C)(C)C)cc(Nc2nc3ccccc3[nH]2)c1O	7.10	3.12	30%	4.52	6.60	0%	56%	> 380	0%
Cc1cc(CN)c(O)c(Nc2nc3ccccc3n2Cc2ccc(C(F)(F)F)cc2)c1	5.26	–	20%	4.32	–	0%	38%	10.4	0%
CN(C)c1ccc2nc3ccc(N(C)C)cc3[s+]c2c1 [METHYLENE BLUE ANHYDROUS]	–	–	93%	–	–	–	–	–	90%
CCN(CC)Cc1cccc(Nc2nc3ccccc3[nH]2)c1O	6.25	1.38	3%	< 4.30	6.11	34%	0%	> 89	–
